Legend:
Bacillus subtilis [1] = assay type: functional
Bacillus subtilis [2] = test: microbe, parasite or virus in culture; assay type: functional, organism-based; details: read-out: I50
physchem [3] = details: octanol/water
physchem [4] = details: octanol/water, pH 7.2
physchem [5] = test: physchem
Bacillus subtilis [6] = test: Inhibitory activity on germination of Bacillus subtilis PCI219 spores was determined at 2 x 10E-4 M; assay type: functional
Procedure, shortened: (§1)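 Unheated B. subtilis PCI219 spores (about 2.2×10^8 cells per mL) were incubated with the test compound in 0.1 mM L-alanine germinant and 0.05 M phosphate buffer, pH 7.2, at 37 °C. Germination was followed as the decrease in absorbance at 650 nm. The rate was taken as the slope of the steepest linear portion and compared with an inhibitor-free control.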

Bacillus subtilis [7] = test: Inhibitory activity on germination of Bacillus subtilis PCI219 spores was determined; No inhibition at 5e-2M; assay type: functional, organism-based
Procedure, shortened: as §1

Bacillus subtilis [8] = test system: Bacillus subtilis
[9] = Dissociation constant was determined spectrophotometrically; Experiment 1; assay type: physicochemical
Bacillus subtilis [10] = test: Inhibitory activity on germination of Bacillus subtilis PCI219 spores was determined; No inhibition at 5*10e-2 M; assay type: functional, organism-based
Procedure, shortened: as §1

Bacillus subtilis [11] = test: Inhibitory activity on germination of Bacillus subtilis PCI219 spores was determined; No inhibition at 2.5e-3M; assay type: functional, organism-based
Procedure, shortened: as §1

[12] = Distribution coefficient (log D) was determined at pH 7.2

| Compound | Log 1/I50 (Bacillus subtilis [1]) | IC50 (Bacillus subtilis [2]) | logP (physchem [3]) | logD (physchem [4]) | pKa (physchem [5]) | also measured |
| --- | --- | --- | --- | --- | --- | --- |
| CC(C)Cc1ccccc1O | 3.62 1/M | 242 µM | 3.27 | 3.27 | 10.5 |  |
| CCCCCCCCCCCCCCCCCC(=O)O [STEARIC ACID] |  |  |  |  |  | inhibition at 200 µM (Bacillus subtilis [6]): 14.2% |
| Oc1ccc(Cl)cc1 [PARACHLOROPHENOL] | 3.1 1/M | 797 µM |  |  | 9.4 |  |
| CCc1ccc(O)cc1 | 2.8 1/M | 1600 µM | 2.26 | 2.26 | 10 |  |
| COC(=O)c1ccc(O)cc1 [METHYLPARABEN] | 2.7 1/M | 2010 µM |  |  |  |  |
| CCc1ccccc1O | 3.31 1/M | 493 µM | 2.47 | 2.47 | 10.2 |  |
| CC(C)(C)c1ccc(O)cc1 |  | 302 µM |  |  |  |  |
| CCCCCCCCCCCCCC(=O)O [MYRISTIC ACID] |  |  |  |  |  | inhibition at 200 µM (Bacillus subtilis [6]): 21% |
| Cc1cc(O)cc(O)c1 [ORCINOL] | 1.77 1/M | 16800 µM |  |  | 9.3 |  |
| CC(C)(C)c1ccccc1O | 4.46 1/M | 34.5 µM |  |  | 11.3 |  |
| Oc1ccc(Cl)cc1Cl [2,4-DICHLOROPHENOL] | 3.62 1/M | 242 µM | 3.14 | 3.06 |  |  |
| Oc1ccccc1 [PHENOL] |  | 1500 µM |  |  |  |  |
| CC/C=C\C/C=C\C/C=C\CCCCCCCC(=O)O [LINOLENIC ACID] |  |  |  |  |  | inhibition at 200 µM (Bacillus subtilis [6]): 32% |
| CCCCCCC(=O)O [HEPTANOATE] | 0.82 1/M | 151000 µM | 2.42 | 0.12 | 4.9 |  |
| CC(C)Cc1ccc(O)cc1 | 3.52 1/M | 302 µM | 3.4 | 3.4 | 10.2 |  |
| Oc1c(Cl)cc(Cl)c(Cl)c1Cc1c(O)c(Cl)cc(Cl)c1Cl [HEXACHLOROPHENE] | 3.7 1/M | 198 µM | 7.54 | 5.54 | 5 |  |
| CCCCC/C=C\C/C=C\CCCCCCCC(=O)O [LINOLEIC ACID] |  |  |  |  |  | inhibition at 200 µM (Bacillus subtilis [6]): 34.6% |
| CCCCCCCC/C=C\CCCCCCCC(=O)O [OLEIC ACID] |  |  |  |  |  | inhibition at 200 µM (Bacillus subtilis [6]): 30.2% |
| O=Cc1ccccc1O | 2.42 1/M | 3780 µM |  |  | 8.3 |  |
| O=[N+]([O-])c1ccc(O)cc1 [P-NITROPHENOL] | 2.17 1/M | 6830 µM |  | 1.61 | 7.1 |  |
| Nc1ccc(O)cc1 [4-AMINOPHENOL] |  |  |  |  | 10.3 | I50 (Bacillus subtilis [7]): No inhibition; Log 1/I50 (Bacillus subtilis [8]): No inhibition |
| Oc1ccc(Br)cc1 |  | 717 µM |  |  |  |  |
| O=[N+]([O-])c1ccccc1O [NITROPHENOLATE] | 2.5 1/M | 3150 µM | 1.77 | 1.47 | 7.2 |  |
| CC(C)c1ccc(O)cc1 | 3.17 1/M | 674 µM | 2.86 | 2.86 | 10.1 |  |
| Cc1ccccc1O [ORTHOCRESOL] | 2.89 1/M | 1300 µM | 1.98 | 1.98 | 10.3 |  |
| Oc1c(Cl)c(Cl)c(Cl)c(Cl)c1Cl [PENTACHLOROPHENOL] | 3.46 1/M | 346 µM |  |  | 5 |  |
| CCCCCCCCCCCC(=O)O [DODECANOATE] | 2.7 1/M | 1980 µM | 4.92 | 2.62 | 4.9 |  |

| Compound | Log 1/I50 (Bacillus subtilis [1]) | IC50 (Bacillus subtilis [2]) | logP (physchem [3]) | logD (physchem [4]) | pKa (physchem [5]) | also measured |
| --- | --- | --- | --- | --- | --- | --- |
| CCCCCCCCC(=O)O [NONANOATE] | 2.05 1/M | 8900 µM | 3.42 | 1.12 | 4.9 |  |
| CCCCCCCCCCCCC(=O)O [TRIDECANOATE] | 3.12 1/M | 750 µM | 5.42 | 3.12 | 4.9 |  |
| Nc1ccccc1O [QUESTIOMYCIN B] | 1.52 1/M | 29900 µM | 0.57 | 0.57 | 9.7 |  |
| O=C(O)c1ccc(O)cc1 [PARABEN] |  |  | 1.57 |  |  | pKa [9]: 9.4; I50 (Bacillus subtilis [10]): Not Active |
| COC(=O)c1ccccc1O [METHYL SALICYLATE] | 3 1/M | 1030 µM | 2.46 | 2.46 | 10.2 |  |
| O=Cc1ccc(O)cc1 [4-HYDROXYBENZALDEHYDE] | 1.7 1/M | 20000 µM | 1.37 | 1.22 | 7.6 |  |
| CCCCCCCCCC(=O)O [DECANOIC ACID] | 2.22 1/M | 6030 µM | 3.92 | 1.62 |  |  |
| Nc1cccc(O)c1 [3-AMINOPHENOL] | 1.35 1/M | 44700 µM | 0.16 | 0.16 | 9.9 |  |
| Oc1ccc(-c2ccccc2)cc1 | 3.89 1/M | 129 µM | 3.2 | 3.2 | 9.5 |  |
| NC(Cc1ccc(O)cc1)C(=O)O (stereo not given) |  |  |  |  |  | I50 (Bacillus subtilis [11]): No inhibition |
| Oc1cccc(O)c1 [RESORCINOL] | 2.42 1/M | 3830 µM | 0.78 | 0.78 | 9.4 |  |
| CCCCCCCCCCC(=O)O [UNDECANOATE] | 2.35 1/M | 4470 µM | 4.42 | 2.12 | 4.9 |  |
| Oc1cc(Cl)c(Cl)cc1Cl [TRICLOFENOL] | 3.89 1/M | 128 µM | 3.72 | 3.31 |  |  |
| O=C(O)c1ccccc1O [SALICYLIC ACID] |  |  | 2.24 |  |  | I50 (Bacillus subtilis [10]): No inhibition |
| Cc1cccc(O)c1 [METACRESOL] | 2.7 1/M | 2010 µM | 1.97 | 1.97 | 10.1 |  |
| O=[N+]([O-])c1cccc(O)c1 [3-NITRO-PHENOL] | 3.05 1/M | 901 µM |  |  | 8.4 | logD [12]: 1.97 |
| Cc1ccc(O)cc1 [p-CRESOL] | 2.44 1/M | 3640 µM |  | 1.94 |  |  |
| CC(C)c1ccccc1O | 3.57 1/M | 268 µM | 2.88 | 2.88 | 10.4 |  |
| Oc1c(Cl)cc(Cl)cc1Cl |  | 130 µM |  |  |  |  |
| CCCCCCCCCCCCCCCC(=O)O [PALMITIC ACID] |  |  |  |  |  | inhibition at 200 µM (Bacillus subtilis [6]): 17.3% |
| COc1ccccc1O [GUAIACOL] | 2.2 1/M | 6310 µM | 1.33 | 1.33 | 9.9 |  |
| Cc1ccc(C(C)C)c(O)c1 [THYMOL] | 3.31 1/M | 494 µM |  |  | 10.7 |  |
| Oc1ccccc1-c1ccccc1 [2-PHENYLPHENOL] | 3.55 1/M | 280 µM | 3.09 | 3.09 | 9.9 |  |
| Oc1c(Cl)cc(Cl)c(Cl)c1Cl | 3.57 1/M | 269 µM | 4.1 | 2.59 | 5.7 |  |
| Oc1ccccc1Cl [2-CHLOROPHENOL] | 3.25 1/M | 562 µM |  | 2.13 | 8.5 |  |
| Cc1cc(C)c(O)c(C)c1 | 2.85 1/M | 1400 µM | 2.86 | 2.86 | 10.9 |  |
| CCCCCCCC(=O)O [OCTANOIC ACID] | 1.27 1/M | 53500 µM | 2.92 | 0.62 |  |  |
